Data set [1] deals with Cholinesterase (Homo sapiens) (UniProt P06276). Briefly: Activity of BuChE in 10% human plasma. Type of data set: cell-free. On the set-up: Vmax(app): unit not given here. In a few lines: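 Citrated human venous blood was centrifuged, and the pooled plasma or serum was diluted with phosphate buffer pH 7.4. Whole blood was used undiluted. Ester substrate at 5 × 10^-5 M was added from acetonitrile and incubated at 37 °C. Timed aliquots were quenched in ZnSO4 in MeCN/H2O and analysed by HPLC at 230 nm. Apparent KM and Vmax were fitted to the integrated Michaelis-Menten equation. Triplicate.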
Sequence of Cholinesterase (Homo sapiens) (P06276 whole entry): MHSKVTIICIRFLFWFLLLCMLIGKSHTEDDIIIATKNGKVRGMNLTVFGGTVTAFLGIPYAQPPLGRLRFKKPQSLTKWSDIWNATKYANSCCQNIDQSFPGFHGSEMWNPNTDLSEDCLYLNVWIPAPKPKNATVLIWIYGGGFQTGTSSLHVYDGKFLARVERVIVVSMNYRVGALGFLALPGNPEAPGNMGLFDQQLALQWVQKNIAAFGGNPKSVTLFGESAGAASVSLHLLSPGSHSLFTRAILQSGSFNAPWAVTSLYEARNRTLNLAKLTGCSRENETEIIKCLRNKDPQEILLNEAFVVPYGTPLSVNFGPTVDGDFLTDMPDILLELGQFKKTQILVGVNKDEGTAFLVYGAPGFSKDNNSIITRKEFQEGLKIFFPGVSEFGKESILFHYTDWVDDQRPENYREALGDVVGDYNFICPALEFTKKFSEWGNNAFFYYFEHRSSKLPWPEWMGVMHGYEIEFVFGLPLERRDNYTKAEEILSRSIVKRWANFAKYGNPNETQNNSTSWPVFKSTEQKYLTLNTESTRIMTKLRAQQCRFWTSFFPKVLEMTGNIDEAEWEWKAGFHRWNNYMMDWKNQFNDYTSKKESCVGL

Data set [2] in a line: Stability in 10% human plasma assessed as half life of hydrolysis at pH 7.4. The class given is ADME, cell-free. In a few lines: (§1)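 Pooled plasma or serum from centrifuged citrated human venous blood, diluted with pH 7.4 phosphate buffer (whole blood undiluted), preheated to 37 ± 0.5 °C. Ester added from acetonitrile at 5 × 10^-5 M. Aliquots were quenched in 2% ZnSO4 in MeCN/H2O (1:1), centrifuged, and analysed by gradient C18 HPLC (230 nm) until the parent was consumed. Fit to first-order decay; triplicate.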

In data set [3] the test system is Platelet. Briefly: Inhibition of arachidonic acid-induced platelet aggregation in whole blood. The class given is functional, tissue-based. In a few lines:
(§2)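 Citrated human whole blood (500 µL) diluted with 500 µL saline, equilibrated 10 min at 37 °C, then pre-incubated 10 min with stirring with test compound added in DMSO (10 µL). Aggregation triggered by arachidonic acid (0.5 mM); impedance read over 6 min. Inhibition tested over 5-100 µM; fit by nonlinear regression.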

Data set [4] is described as follows: Stability in 30% human plasma assessed as half life of hydrolysis at pH 7.4. The class given is ADME, cell-free. In a few lines:
as §1

Data set [5] relates to Plasma. Description: (§3) Stability in 50% human plasma assessed as half life of hydrolysis at pH 7.4. As to conditions: plasma. Type of data set: ADME, cell-free. In a few lines: (§4)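 Ester at 5 × 10^-5 M, added from acetonitrile, was incubated at 37 °C in pooled citrated human plasma diluted to 50% with phosphate buffer pH 7.4. Aliquots were deproteinised with ZnSO4 in MeCN/H2O and the remaining ester was quantified by HPLC at 230 nm. The rate constant came from an exponential decay fit. Triplicate.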

Data set [6] relates to Plasma. Briefly: Stability in 10% human plasma assessed as aspirin yield at pH 7.4. The class given is ADME, cell-free. In a few lines:
as §1

Data set [7] deals with Plasma. Description: Stability in 30% human plasma assessed as aspirin yield at pH 7.4. Type of data set: ADME, cell-free. In a few lines: as §1
For data set [8], the target named is Butyrylcholinesterase (Rattus norvegicus) (UniProt Q9JKC1). Briefly: Activity of BuChE in 10% rat plasma.
Sequence of Butyrylcholinesterase (Rattus norvegicus) (Q9JKC1 as listed by the source): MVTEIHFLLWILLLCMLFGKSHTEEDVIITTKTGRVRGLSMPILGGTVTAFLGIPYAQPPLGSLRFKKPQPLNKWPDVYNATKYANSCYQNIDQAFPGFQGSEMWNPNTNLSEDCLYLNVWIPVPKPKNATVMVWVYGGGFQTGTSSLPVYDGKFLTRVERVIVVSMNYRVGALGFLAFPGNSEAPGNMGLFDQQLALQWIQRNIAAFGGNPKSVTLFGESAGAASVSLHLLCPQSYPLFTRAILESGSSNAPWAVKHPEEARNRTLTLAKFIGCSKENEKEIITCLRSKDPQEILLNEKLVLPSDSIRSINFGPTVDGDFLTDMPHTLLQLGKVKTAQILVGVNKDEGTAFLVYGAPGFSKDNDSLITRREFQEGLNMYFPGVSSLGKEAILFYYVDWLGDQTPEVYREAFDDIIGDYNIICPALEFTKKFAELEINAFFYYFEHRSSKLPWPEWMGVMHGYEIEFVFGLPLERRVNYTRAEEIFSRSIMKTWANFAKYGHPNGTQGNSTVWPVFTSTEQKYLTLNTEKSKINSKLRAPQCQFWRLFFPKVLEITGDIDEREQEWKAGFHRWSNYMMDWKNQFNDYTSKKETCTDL
Data set [9] in a line: Stability in 30% human plasma assessed as half life of hydrolysis at pH 7.4 in presence of 10 uM carboxylesterase inhibitor BNPP. The class given is ADME, cell-free. As to conditions: pH 7.4, with BNPP (carboxylesterase inhibitor). In a few lines: (§5)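 Pooled citrated human plasma was diluted to 30% with phosphate buffer pH 7.4. Inhibitor was preincubated for 5 min before adding ester (5 × 10^-5 M) at 37 °C. Lines 15-16 used plasma from a donor with dibucaine-resistant BuChE. Timed aliquots were quenched with ZnSO4 in MeCN/H2O, and parent and aspirin were measured by HPLC at 230 nm. kobs came from exponential decay. Three determinations, mean ± SD.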

Data set [10] can be described thus: Stability in 30% human plasma assessed as half life of hydrolysis at pH 7.4 in presence of 20 uM cholinesterase inhibitor eserine. The class given is ADME, cell-free. As to conditions: pH 7.4, with eserine (cholinesterase inhibitor). In a few lines:
as §5

Data set [11] is described as follows: Stability in 30% human plasma assessed as half life of hydrolysis at pH 7.4 in presence of 100 uM AChE inhibitor BW284c51. Type of data set: ADME, cell-free. As to conditions: pH 7.4, with BW284c51 (AChE inhibitor). In a few lines: as §5
Data set [12] in a line: Stability in 30% human plasma assessed as half life of hydrolysis at pH 7.4 in presence of 0.1 uM AChE inhibitor BW284c51. The class given is ADME, cell-free. As to conditions: pH 7.4, with BW284c51 (AChE inhibitor). In a few lines:
as §5

A short description of data set [13]: Stability in 30% human plasma assessed as half life of hydrolysis at pH 7.4 in presence of 20 uM BuChE subtype inhibitor dibucaine. The class given is ADME, cell-free. As to conditions: pH 7.4, with dibucaine (BuChE subtype inhibitor). In a few lines: as §5
Data set [14] can be described thus: Stability in 30% human plasma assessed as half life of hydrolysis at pH 7.4 in presence of 10 uM BuChE inhibitor iso-OMPA. As to conditions: pH 7.4, with iso-OMPA (BuChE inhibitor). The class given is ADME, cell-free. In a few lines:
as §5

Data set [15] has as its system Plasma. Description: Stability in 30% human plasma assessed as aspirin yield at pH 7.4 in presence of 2 mM arylesterase inhibitor EDTA. Type of data set: ADME, cell-free. In a few lines:
(§6)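 Diluted human plasma (30%, pH 7.4, 37 °C) pre-incubated 5 min with inhibitor (EDTA 2 mM or BNPP 10 µM) before ester addition at 5 × 10^-5 M from acetonitrile. ZnSO4/MeCN quench, then HPLC of ester and aspirin. First-order fit; three determinations.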

For data set [16], the system named is Plasma. Briefly: Stability in 30% human plasma assessed as aspirin yield at pH 7.4 in presence of 10 uM carboxylesterase inhibitor BNPP. Type of data set: ADME, cell-free. In a few lines: as §6
Data set [17] deals with Plasma. Description: Stability in 30% human plasma assessed as aspirin yield at pH 7.4 in presence of 100 uM AChE inhibitor BW284c51. The class given is ADME, cell-free. In a few lines: as §5
The test system of data set [18] is Plasma. Briefly: Stability in 30% human plasma assessed as aspirin yield at pH 7.4 in presence of 20 uM BuChE subtype inhibitor dibucaine. The class given is ADME, cell-free. In a few lines:
as §5

Data set [19] in a line: Stability in 30% human plasma assessed as half life of hydrolysis at pH 7.4 in presence of 20 uM dubucaine-insensitive BuChE subtype inhibitor dibucaine. The class given is ADME, cell-free. As to conditions: pH 7.4, with dibucaine. In a few lines:
as §5

For data set [20], the system named is Plasma. Description: Stability in 30% plasma from patient with dubucaine-insensitive BuChE assessed as aspirin yield at pH 7.4 in presence of 20 uM BuChE inhibitor dibucaine. Type of data set: ADME, cell-free. As to conditions: human. In a few lines:
as §5

Data set [21] in a line: as §3. As to conditions: 50% human plasma. The class given is ADME, cell-free. In a few lines: as §4
The nature of data set [22]: Stability in 50% human serum assessed as half life of hydrolysis at pH 7.4. Type of data set: ADME, cell-free. In a few lines:
as §1

Data set [23] can be described thus: Stability in whole blood assessed as half life of hydrolysis at pH 7.4. Type of data set: ADME, tissue-based. In a few lines:
as §1

The nature of data set [24]: Stability in 10% rat plasma assessed as half life of hydrolysis at pH 7.4. The class given is ADME, cell-free.
In data set [25] the test system is Plasma. Briefly: Stability in 50% human plasma assessed as aspirin yield at pH 7.4. Type of data set: ADME, cell-free. In a few lines:
as §1

The subject of another data set is Serum. Description: Stability in 50% human serum assessed as aspirin yield at pH 7.4. The class given is ADME, cell-free. In a few lines:
as §1

Data set [26] is described as follows: Stability in whole blood assessed as aspirin yield at pH 7.4. Type of data set: ADME, tissue-based. In a few lines: as §1
A short description of data set [27]: Stability in 30% human plasma assessed as half life of hydrolysis at pH 7.4 in presence of 2 mM arylesterase inhibitor EDTA. The class given is ADME, cell-free. As to conditions: pH 7.4, with EDTA (arylesterase inhibitor). In a few lines: as §5
Data set [28] relates to Platelet. Description: Inhibition of arachidonic acid-induced platelet aggregation in whole blood at 100 uM. Type of data set: functional. In a few lines: as §2

Each structure is given as a SMILES string.

One may read the half-life as how long it takes for the measured level to halve. A word on the IC50: it is the midpoint of a concentration-inhibition curve. One may read the inhibition as the change of the read-out against control, counted positive when it falls.

Turning to `CC(=O)Oc1ccccc1C(=O)O[C@H]1CO[C@H]2[C@@H]1OC[C@H]2OC(=O)c1ccccc1OC(C)=O`, in data set [1], the Vmax(app) is 0.3. Besides, the half-life in [2] amounted to 3.35 min; in data set [4], 1.17 min. In the data set on Platelet [3], this molecule yielded an IC50 of 34.1 µM. Also, the t1/2 in the data set with Plasma [5] was 0.57 min. The Activity is 51% in the data set with Plasma [6] and 61% in the data set on Plasma [7].
For the molecule `CC(=O)Oc1ccccc1C(=O)O[C@H]1CO[C@H]2[C@@H]1OC[C@H]2OC(=O)c1ccccc1O`, the Vmax(app) is 0.17 in data set [1] and 1.75 M/min in data set [8]. In addition, the half-life in [2] turned out to be 4.9 min; in [9] it was 0.95 min; in [10], 5.8 min; in data set [11], 3.9 min; in [12], 1.1 min; in data set [13] it was 4.6 min. In addition, the half-life in data set [14] was 7.04 min; in data set [19], 2 min; in [21], 0.49 min; in [22] it was 0.56 min; in data set [23], 0.96 min; in [24], 0.47 min. Further, in data set [27], the half-life amounted to 1.41 min. Besides, the Activity with Plasma [15] turned out to be 85%; with Plasma [16], 84%; in the data set with Plasma [17], 30%; with Plasma [18] it was 6%; in the data set on Plasma [20], 69%; in the data set with Plasma [6], 74%. Moreover, the Activity in the data set on Plasma [25] stood at 81%; in the data set on Serum, 73%; in data set [26] it was 72%. Moreover, in the data set with Platelet [3], it took 17.3 µM to reach half-maximal inhibition (IC50).
Consider `CC(=O)Oc1ccccc1C(=O)O[C@H]1CO[C@H]2[C@@H]1OC[C@H]2O`, for which the Vmax(app) in data set [1] was determined as 0.22. Besides, in data set [2], the half-life is 3.25 min. The inhibition at 100 µM in the data set on Platelet [28] is less than 30%. For the same molecule, the Activity in the data set with Plasma [6] is 3%.
Take `CC(=O)Oc1ccccc1C(=O)O[C@@H]1CO[C@H]2[C@@H]1OC[C@@H]2OC(=O)c1ccccc1O`: in data set [1], the Vmax(app) stood at 0.23. The half-life in data set [2] came out at 4.21 min.
Turning to `CC(=O)Oc1ccccc1C(=O)O[C@@H]1CO[C@H]2[C@@H]1OC[C@@H]2O`, the Vmax(app) in data set [1] came out at 0.25. The half-life in data set [2] came out at 4.73 min.
With `CC(=O)Oc1ccccc1C(=O)Oc1ccccc1`, in [1], the T1/2 turned out to be 1.3 min.
`CC(=O)Oc1ccccc1C(=O)O` [ASPIRIN]: in [1], the T1/2 stood at 120 min. This molecule yielded an IC50 in the data set with Platelet [3] of 25.5 µM.

Values taken from ChEMBL document CHEMBL1151719, “Discovery of a "true" aspirin prodrug” (J Med Chem, 2008).
